Assay results as given in ChEMBL document CHEMBL1128395, “Design and synthesis of novel inhibitors of HIV-1 reverse transcriptase” (J Med Chem, 1995).
pEC50, pIC50: −log10 of the molar value.

tested on: MT4; test: Compound was evaluated for effective concentration required to achieve 50% protection of MT-4 cells against cytopathic effect of HIV-1; type: functional, cell-based; details: Homo sapiens

SMILES	pEC50
Cc1c(O)nc(O)nc1Sc1ccccc1	< 3.60

biological target: Human immunodeficiency virus type 1 reverse transcriptase (Human immunodeficiency virus 1, UniProt Q72547); test: Inhibitory activity against HIV-1 Reverse transcriptase; details: not given
How it was run: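 Cell-free HIV-1 reverse transcriptase inhibition assay, with TIBO and BI-RG-587 run as reference inhibitors. IC50 is the inhibitor concentration giving 50% enzyme inhibition, taken as the mean of at least two independent assays.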

SMILES	pIC50
CCOCn1c2c(c(=O)[nH]c1=O)CNc1ccccc1S2	4.30
CC(=O)OCCOCn1c2c(c(=O)[nH]c1=O)CNc1ccccc1S2	4.94
O=c1[nH]c(=O)n(COCCO)c2c1C(c1ccc([N+](=O)[O-])cc1)Nc1ccccc1S2 (configuration not stated)	< 4.00
CC(=O)OCCOCn1c2c(c(=O)[nH]c1=O)C(c1ccccc1)Nc1ccccc1S2 (configuration not stated)	< 4.00
CC(=O)OCCOCn1c2c(c(=O)n(C)c1=O)CNc1ccccc1S2	< 4.00
CCOCCOCn1c2c(c(=O)[nH]c1=O)CNc1ccccc1S2	6.19
O=c1[nH]c2c(c(=O)[nH]1)CNc1ccccc1S2 [PYRIMIDOBENZOTHIAZEPINE]	< 4.00

Continued, values first:

pIC50	SMILES
< 4.00	O=c1[nH]c(=O)n(COCCO)c2c1C(c1ccccc1)Nc1ccccc1S2 (configuration not stated)
4.83	CC(=O)OCCOCn1c2c(c(=O)[nH]c1=O)CN(C)c1ccccc1S2
< 4.00	CC(=O)OCCOCn1c2c(c(=O)[nH]c1=O)C(=O)Nc1ccccc1S2
< 4.00	O=c1[nH]c(=O)n(COCCO)c2c1CNc1ccccc1S2
